Data on 37 sequences can be found in the array DNA melting data of Ke et al. (doi:10.1101/2024.01.08.574731).

Series [1] in a line: melting temperature; fluorescence melt of hairpins on a sequencing array, two-state fit, raised by 9.35 °C to match UV melts. Conditions: sodium 0.088 M. The essentials:
(§1)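 Hairpins were imaged by Cy3 fluorescence on a sequenced MiSeq flow cell with annealed Cy3 and quencher oligos, in 50 mM Na-HEPES pH 8.0, 25 mM NaCl, in 2.5 °C steps up to 60 °C. Bootstrapped two-state fits of normalised signals gave melting temperature and folding enthalpy. Four replicates were combined by inverse variance, and fitted temperatures were raised by 9.35 °C to match UV melts.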

Series [2] is described as follows: folding enthalpy; higher = less favourable; fluorescence melt of hairpins on a sequencing array, two-state fit. Conditions: sodium 0.088 M. Put shortly: as §1

On to GCCTATGGAAACACAGGC ((((.((....)).)))), for which the Tm in series [1] was found to be 40 °C. In series [2], the folding enthalpy was -31.7 kcal/mol.

Regarding GCCTATGGAAACATGGGC (((.(((....))).))), in series [1], the Tm worked out at 51.7 °C. Moreover, the folding enthalpy in series [2] was -46.6 kcal/mol.

Take GCCTCCGAAAGGATAGGC ((((((....)))..))): in series [1], the Tm is 53.2 °C. Also, the folding enthalpy in series [2] was -37.1 kcal/mol.

Turning to GCCTCCGCGAAAGCGGGC (((..(((....)))))), in series [1], the Tm worked out at 52.2 °C. Further, in series [2], the folding enthalpy was -5.39 kcal/mol.

As to GCCTCGCGAAAGCACGGC (((..((....))..))), in series [1], the Tm turned out to be 54.1 °C. The folding enthalpy in series [2] was -22.5 kcal/mol.

Turning to GCCTCGCGAAAGCCGGGC (((..((....))..))), in series [1], the Tm was 55.8 °C. In addition, the folding enthalpy in series [2] was -22.5 kcal/mol.

Consider GCCTCGCGAAAGCGCGGC (((.(((....))).))), for which the Tm in series [1] amounted to 61.3 °C. Moreover, the folding enthalpy in series [2] is -40.8 kcal/mol.

In the case of GCCTCGCGAAAGCGCTGC ((..(((....)))..)), the Tm in series [1] is 38.5 °C. For the same sequence, the folding enthalpy in series [2] is -10.4 kcal/mol.

Regarding GCCTCGCGAAAGCTATGC ((.(.((....)).).)), the Tm in series [1] was determined as 15.9 °C. The folding enthalpy in series [2] is -4.77 kcal/mol.

On to GCCTCGGGAAACTGAGGC (((((.(....).))))), for which the Tm in series [1] is 59.4 °C. In series [2], the folding enthalpy was -37.1 kcal/mol.

For GCCTCGTCGAAAGACGGC (((..(((....)))))), the Tm in series [1] worked out at 49.6 °C. Further, in series [2], the folding enthalpy was -8.04 kcal/mol.

With GCCTCTCGAAAGAGCGGC (((.(((....))).))), in series [1], the Tm turned out to be 53.4 °C. In series [2], the folding enthalpy is -37 kcal/mol.

On to GCCTCTGGAAACGGAGGC (((((.(....).))))), for which the Tm in series [1] came out at 57.5 °C. Further, in series [2], the folding enthalpy was -40.7 kcal/mol.

For the sequence GCCTGACGAAAGTCGGC (((.(((....)))))), the Tm in series [1] was 63.1 °C. In addition, the folding enthalpy in series [2] is -23.2 kcal/mol.

As for GCCTGAGGAAACTCAAGC ((.((((....)))).)), the Tm in series [1] was 35.1 °C. In addition, the folding enthalpy in series [2] is -21.6 kcal/mol.

With GCCTGCGAAAGCAAGGGC ((((((....)))..))), in series [1], the Tm was determined as 61.3 °C. The folding enthalpy in series [2] was -18.7 kcal/mol.

Consider GCCTGCGAAAGCAGTGGC ((((((....)))..))), for which the Tm in series [1] worked out at 57.1 °C. In addition, the folding enthalpy in series [2] is -14.8 kcal/mol.

Consider GCCTGCGGAAACACAGGC (((((.(....).))))), for which the Tm in series [1] was determined as 52.4 °C. In addition, the folding enthalpy in series [2] was -40.8 kcal/mol.

GCCTGCGGAAACGCAAGC ((.((((....)))).)): the Tm in series [1] came out at 48 °C. For the same sequence, the folding enthalpy in series [2] was -18.5 kcal/mol.

Turning to GCCTGCGGAAACGTAGGC ((((.((....)).)))), the Tm in series [1] is 58 °C. In addition, in series [2], the folding enthalpy is -28 kcal/mol.

For GCCTGGCGAAAGCCAAGC ((.((((....)))).)), the Tm in series [1] is 57.7 °C. Besides, the folding enthalpy in series [2] was -17.5 kcal/mol.

GCCTGGCGAAAGCGAGGC ((((.((....)).)))): the Tm in series [1] stood at 68.2 °C. Also, the folding enthalpy in series [2] is -26.8 kcal/mol.

For the sequence GCCTGGCGAAAGCTATGC ((.(.((....)).).)), the Tm in series [1] came out at 37.5 °C. Moreover, the folding enthalpy in series [2] was -12.5 kcal/mol.

Regarding GCCTGGGGAAACCTAGGC ((((.((....)).)))), the Tm in series [1] stood at 54.4 °C. Moreover, in series [2], the folding enthalpy was -31.5 kcal/mol.

Consider GCCTGTCCGAAAGGAGGC (((..(((....)))))), for which the Tm in series [1] came to 46.6 °C. Besides, the folding enthalpy in series [2] was -19.2 kcal/mol.

Turning to GCCTGTCGAAAGACTGGC (((.(((....))).))), the Tm in series [1] was 61.2 °C. In series [2], the folding enthalpy was -39.1 kcal/mol.

Take GCCTGTGGAAACACAAGC ((.((((....)))).)): in series [1], the Tm amounted to 38.6 °C. Also, in series [2], the folding enthalpy is -22.5 kcal/mol.

As for GCCTTACGAAAGTAGGGC (((.(((....))).))), the Tm in series [1] stood at 57.3 °C. For the same sequence, the folding enthalpy in series [2] is -37.1 kcal/mol.

For GCCTTAGCGAAAGCTGGC (((..(((....)))))), in series [1], the Tm amounted to 51.5 °C. For the same sequence, the folding enthalpy in series [2] is -21 kcal/mol.

For GCCTTAGGAAACCAAGGC (((((.(....).))))), in series [1], the Tm was 45.2 °C. In addition, the folding enthalpy in series [2] was -27.4 kcal/mol.

Consider GCCTTAGGAAACTAGGGC (((.(((....))).))), for which, in series [1], the Tm is 45.5 °C. Also, the folding enthalpy in series [2] is -34.3 kcal/mol.

Take GCCTTCCGAAAGGAGGC (((.(((....)))))): in series [1], the Tm was found to be 59.4 °C. In addition, the folding enthalpy in series [2] is -29.8 kcal/mol.

For GCCTTCGAAAGAACAGGC ((((((....)))..))), in series [1], the Tm stood at 40.9 °C. Besides, in series [2], the folding enthalpy is -26.7 kcal/mol.

As for GCCTTCGAAAGAACGGGC ((((((....)))..))), the Tm in series [1] stood at 41 °C. The folding enthalpy in series [2] is -23 kcal/mol.

In the case of GCCTTCGAAAGAAGAGGC ((((((....)))..))), in series [1], the Tm is 46 °C. The folding enthalpy in series [2] is -23.4 kcal/mol.

With GCCTTCGGAAACAAAGGC (((((.(....).))))), the Tm in series [1] is 41.9 °C. Moreover, the folding enthalpy in series [2] is -27.5 kcal/mol.

GCCTTGAAAAAGGC (((((....))))): the Tm in series [1] worked out at 58.1 °C. Further, the folding enthalpy in series [2] was -24.4 kcal/mol.
